According to ChEMBL document CHEMBL1137699, “Synthesis, antibacterial and anticonvulsant evaluations of some cyclic enaminones” (Eur J Med Chem, 2009):
Converted amounts (≈) assume the structure as drawn. The source made the active and inactive calls. No cut-off for these calls is given here.

Tests used:
Mus musculus [1] = assay: Anticonvulsant activity against subcutaneous pentylenetetrazole-induced seizures in mouse at 300 mg/kg, ip; assay type: functional, organism-based; set-up: dose 300 mg/kg
Mus musculus [2] = assay: Anticonvulsant activity against maximal electroshock-induced seizures in mouse at 300 mg/kg, ip; assay type: functional, organism-based; set-up: dose 300 mg/kg
Staphylococcus [3] = assay: Antibacterial activity against methicillin-sensitive coagulase-negative Staphylococcus clinical isolate after 18 hrs by NCCLS M7-A4 method; assay type: functional
Method in brief: (§1)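 Test compounds dissolved in 80% DMSO in water. Clinical isolates came from a MRSA reference laboratory culture collection. Final inoculum 10^7 CFU/ml, incubated 35 °C for 18 h. MIC taken as the lowest concentration completely inhibiting growth. Reference strains S. aureus ATCC 25923, S. epidermidis ATCC 12228 and E. faecalis ATCC 29212 served as test controls.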

Staphylococcus [4] = assay: Antibacterial activity against methicillin-resistant coagulase-negative Staphylococcus clinical isolate after 18 hrs by NCCLS M7-A4 method; assay type: functional; method in brief: as §1
Escherichia coli = assay: Antibacterial activity against Escherichia coli ATCC 25922 after 18 hrs by NCCLS M7-A4 method; assay type: functional, organism-based
Method in brief: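 Reference E. coli strain tested by NCCLS/CLSI agar dilution. Compounds were in 80% DMSO in water over a 0.12–16 dilution range, incubated at 35 °C for 18 h.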

Haemophilus influenzae [5] = assay: Antibacterial activity against Haemophilus influenzae ATCC 49247 after 18 hrs by NCCLS M7-A4 method; assay type: functional, organism-based
Method in brief: (§2)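 Agar dilution on Mueller–Hinton agar with 5% sheep blood, per NCCLS/CLSI. Compounds were dissolved in 80% DMSO in water and tested over 0.12–16. Incubation was 35 °C for 18 h. MIC was read as the lowest concentration completely inhibiting growth. Line 4 used clinical isolates (n = 7 for H. influenzae).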

Enterococcus faecalis = assay: Antibacterial activity against Enterococcus faecalis ATCC 29212 after 18 hrs by NCCLS M7-A4 method; assay type: functional, organism-based
Method in brief: (§3)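 Agar dilution on Mueller–Hinton agar, following NCCLS (now CLSI) guidance. Test compounds were dissolved in 80% DMSO in water and tested at 0.12 to 16. Plates were incubated at 35 °C for 18 h. The MIC was the lowest concentration giving complete growth inhibition.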

[6] = tested on: Staphylococcus epidermidis; assay: Antibacterial activity against Staphylococcus epidermidis ATCC 12228 after 18 hrs by NCCLS M7-A4 method; assay type: functional, organism-based; method in brief: as §3
Streptococcus pneumoniae = assay: Antibacterial activity against Streptococcus pneumoniae clinical isolate after 18 hrs by NCCLS M7-A4 method; assay type: functional; method in brief: as §2
Haemophilus influenzae [7] = assay: Antibacterial activity against Haemophilus influenzae clinical isolate after 18 hrs by NCCLS M7-A4 method; assay type: functional; method in brief: as §2
Staphylococcus aureus [8] = assay: Antibacterial activity against Staphylococcus aureus ATCC 25923 after 18 hrs by NCCLS M7-A4 method; assay type: functional, organism-based; method in brief: as §3
Enterococcus [9] = assay: Antibacterial activity against vancomycin-sensitive Enterococcus clinical isolate after 18 hrs by NCCLS M7-A4 method; assay type: functional; method in brief: as §1
Enterococcus [10] = assay: Antibacterial activity against vancomycin-resistant Enterococcus clinical isolate after 18 hrs by NCCLS M7-A4 method; assay type: functional; method in brief: as §1
Mus musculus [11] = assay: Anticonvulsant activity against subcutaneous pentylenetetrazole-induced seizures in mouse at >100 to 300 mg/kg, ip; assay type: functional, organism-based; set-up: dose 300 mg/kg
Staphylococcus aureus [12] = assay: Antibacterial activity against methicillin-susceptible Staphylococcus aureus clinical isolate after 18 hrs by NCCLS M7-A4 method; assay type: functional; method in brief: as §1
Mus musculus [13] = assay: Anticonvulsant activity against maximal electroshock-induced seizures in mouse at <=100 mg/kg, ip; assay type: functional, organism-based
Mus musculus [14] = assay: Anticonvulsant activity against subcutaneous pentylenetetrazole-induced seizures in mouse at <=100 mg/kg, ip; assay type: functional, organism-based
Staphylococcus aureus [15] = assay: Antibacterial activity against methicillin-resistant Staphylococcus aureus clinical isolate after 18 hrs by NCCLS M7-A4 method; assay type: functional; method in brief: as §1

Q: How did the Activity (Mus musculus [1]) turn out when `CCOC(=O)C1C(=O)C=C(N2CCN(c3ccc([N+](=O)[O-])cc3F)CC2)CC1C` (centres undefined) was run?
A: inactive

Q: What about the Activity (Mus musculus [2]) of the same molecule?
A: inactive

Q: Which results are given for `COC(=O)C1C(=O)C=C(Nc2ccc(N3CCN(C(=O)OC(C)(C)C)CC3)c(F)c2)CC1C` (centres undefined)?
A: Activity (Mus musculus [1]): inactive; Activity (Mus musculus [2]): inactive

Q: Which MIC (Staphylococcus [3]) does the source give for `CN[C@H](CC(C)C)C(=O)N[C@H]1C(=O)N[C@@H](CC(N)=O)C(=O)N[C@H]2C(=O)N[C@H]3C(=O)N[C@H](C(=O)N[C@H](C(=O)O)c4cc(O)cc(O)c4-c4cc3ccc4O)[C@H](O)c3ccc(c(Cl)c3)Oc3cc2cc(c3O[C@@H]2O[C@H](CO)[C@@H](O)[C@H](O)[C@H]2O[C@H]2C[C@](C)(N)[C@H](O)[C@H](C)O2)Oc2ccc(cc2Cl)[C@H]1O` [VANCOMYCIN] here?
A: 1 µg/mL (≈ 0.69 µM)

Q: What about the MIC (Staphylococcus [4]) of the same molecule?
A: 2 µg/mL (≈ 1.38 µM)

Q: And the Activity (Escherichia coli)?
A: inactive

Q: And the Activity (Haemophilus influenzae [5])?
A: inactive

Q: And the Activity (Enterococcus faecalis)?
A: inactive

Q: What about the Activity [6] of the same molecule?
A: inactive

Q: And the MIC (Streptococcus pneumoniae)?
A: 0.25 µg/mL (≈ 0.173 µM)

Q: And the MIC (Haemophilus influenzae [7])?
A: > 32 µg/mL

Q: What about the Activity (Staphylococcus aureus [8]) of the same molecule?
A: inactive

Q: And the MIC (Enterococcus [9])?
A: 1 µg/mL (≈ 0.69 µM)

Q: And the MIC (Enterococcus [10])?
A: 8 µg/mL (≈ 5.52 µM)

Q: `COC(=O)C1C(=O)C=C(Nc2ccc(N3CCOCC3)c(F)c2)CC1c1ccccc1` (centres undefined) was tested. Which Activity (Mus musculus [1]) did it give?
A: inactive

Q: What about the Activity (Mus musculus [2]) of the same molecule?
A: inactive

Q: With `COC(=O)C1C(=O)C=C(N2CCN(c3ccc([N+](=O)[O-])cc3F)CC2)CC1c1ccccc1` (centres undefined) as the molecule, how does the Activity (Mus musculus [1]) read?
A: inactive

Q: What about the Activity (Mus musculus [2]) of the same molecule?
A: inactive

Q: For `COC(=O)C1C(=O)C=C(NCCCCc2ccccc2)CC1c1ccccc1` (centres undefined), which Activity (Mus musculus [1]) is on record?
A: inactive

Q: What about the Activity (Mus musculus [2]) of the same molecule?
A: inactive

Q: How did the Activity (Mus musculus [11]) turn out when `CCOC(=O)C1C(=O)C=C(N2CCOCC2)CC1C` (centres undefined) was run?
A: Active

Q: Which results are given for `CCOC(=O)C1C(=O)C=C(NC[C@H]2CN(c3ccc(N4CCOCC4)c(F)c3)C(=O)O2)CC1C` (some centres undefined)?
A: Activity (Mus musculus [1]): inactive; MIC (Staphylococcus [3]): > 16 µg/mL; Activity (Mus musculus [2]): inactive; Activity (Escherichia coli): inactive; Activity (Haemophilus influenzae [5]): inactive; Activity (Enterococcus faecalis): inactive; Activity [6]: inactive; MIC (Staphylococcus aureus [12]): > 16 µg/mL; MIC (Streptococcus pneumoniae): > 16 µg/mL; MIC (Haemophilus influenzae [7]): > 16 µg/mL; Activity (Staphylococcus aureus [8]): inactive; MIC (Enterococcus [9]): > 16 µg/mL

Q: `CCOC(=O)C1C(=O)C=C(Nc2ccc([N+](=O)[O-])cc2)CC1c1ccccc1` (centres undefined) was tested. Which Activity (Mus musculus [1]) did it give?
A: inactive

Q: And the Activity (Mus musculus [2])?
A: inactive

Q: `CCOC(=O)C1C(=O)C=C(Nc2cccc(Cl)c2)CC1C` (centres undefined) was tested. Which Activity (Mus musculus [13]) did it give?
A: Active

Q: And the Activity (Mus musculus [14])?
A: Active

Q: With `CC(=O)NC[C@H]1CN(c2ccc(N3CCOCC3)c(F)c2)C(=O)O1` [LINEZOLID] as the molecule, how does the MIC (Staphylococcus [3]) read?
A: 0.5 µg/mL (≈ 1.48 µM)

Q: And the MIC (Staphylococcus [4])?
A: 0.5 µg/mL (≈ 1.48 µM)

Q: And the Activity (Escherichia coli)?
A: inactive

Q: What about the Activity (Haemophilus influenzae [5]) of the same molecule?
A: inactive

Q: What about the Activity (Enterococcus faecalis) of the same molecule?
A: inactive

Q: What about the Activity [6] of the same molecule?
A: inactive

Q: And the MIC (Staphylococcus aureus [15])?
A: 0.5 µg/mL (≈ 1.48 µM)

Q: And the MIC (Haemophilus influenzae [7])?
A: 8 µg/mL (≈ 23.7 µM)

Q: What about the Activity (Staphylococcus aureus [8]) of the same molecule?
A: inactive

Q: What about the MIC (Enterococcus [9]) of the same molecule?
A: 1 µg/mL (≈ 2.96 µM)

Q: What about the MIC (Enterococcus [10]) of the same molecule?
A: 1 µg/mL (≈ 2.96 µM)

Q: For `CCOC(=O)C1C(=O)C=C(NCCCCc2ccccc2)CC1c1ccccc1` (centres undefined), which Activity (Mus musculus [1]) is on record?
A: inactive

Q: What about the Activity (Mus musculus [2]) of the same molecule?
A: inactive

Q: Which results are given for `CCOC(=O)C1C(=O)C=C(Nc2ccc(N3CCN(C(=O)OC(C)(C)C)CC3)c(F)c2)CC1c1ccccc1` (centres undefined)?
A: Activity (Mus musculus [1]): inactive; Activity (Mus musculus [2]): inactive

Q: Which results are given for `CCOC(=O)C1C(=O)C=C(Nc2ccc(Br)cc2)CC1c1ccccc1` (centres undefined)?
A: Activity (Mus musculus [1]): inactive; Activity (Mus musculus [2]): inactive

Q: With `CCOC(=O)C1C(=O)C=C(NCCc2ccccc2)CC1c1ccccc1` (centres undefined) as the molecule, how does the Activity (Mus musculus [1]) read?
A: inactive

Q: What about the Activity (Mus musculus [2]) of the same molecule?
A: inactive

Q: With `CCOC(=O)C1C(=O)C=C(N2CCN(c3ccc([N+](=O)[O-])cc3F)CC2)CC1c1ccccc1` (centres undefined) as the molecule, how does the Activity (Mus musculus [1]) read?
A: inactive

Q: What about the Activity (Mus musculus [2]) of the same molecule?
A: inactive

Q: With `CCOC(=O)C1C(=O)C=C(Nc2ccccc2)CC1c1ccccc1` (centres undefined) as the molecule, how does the Activity (Mus musculus [1]) read?
A: inactive

Q: What about the Activity (Mus musculus [2]) of the same molecule?
A: inactive

Q: For `COC(=O)C1C(=O)C=C(NCCc2ccccc2)CC1c1ccccc1` (centres undefined), which Activity (Mus musculus [1]) is on record?
A: inactive

Q: What about the Activity (Mus musculus [2]) of the same molecule?
A: inactive

Q: Which Activity (Mus musculus [1]) does the source give for `COC(=O)C1C(=O)C=C(NCCCc2ccccc2)CC1c1ccccc1` (centres undefined) here?
A: inactive

Q: What about the Activity (Mus musculus [2]) of the same molecule?
A: inactive

Q: `CCOC(=O)C1C(=O)C=C(Nc2ccc(N3CCOCC3)c(F)c2)CC1c1ccccc1` (centres undefined) was tested. Which Activity (Mus musculus [1]) did it give?
A: inactive

Q: And the MIC (Staphylococcus [3])?
A: > 16 µg/mL

Q: What about the Activity (Mus musculus [2]) of the same molecule?
A: inactive

Q: What about the Activity (Escherichia coli) of the same molecule?
A: inactive

Q: What about the Activity (Haemophilus influenzae [5]) of the same molecule?
A: inactive

Q: And the Activity (Enterococcus faecalis)?
A: inactive

Q: What about the Activity [6] of the same molecule?
A: inactive

Q: What about the MIC (Staphylococcus aureus [12]) of the same molecule?
A: > 16 µg/mL

Q: What about the MIC (Streptococcus pneumoniae) of the same molecule?
A: > 16 µg/mL

Q: And the MIC (Haemophilus influenzae [7])?
A: > 16 µg/mL

Q: What about the Activity (Staphylococcus aureus [8]) of the same molecule?
A: inactive

Q: And the MIC (Enterococcus [9])?
A: > 16 µg/mL

Q: Which results are given for `CCOC(=O)C1C(=O)C=C(Nc2ccc(Br)cc2)CC1C` (centres undefined)?
A: Activity (Mus musculus [13]): Active; Activity (Mus musculus [14]): Active
